This is a sample that favours compounds with a hit; in the whole collection about 1.3% have one here.
proCasp7 act: activates human procaspase-7, counter-screen for procaspase-3 activators. P55210. recombinant procaspase-7, Ac-DEVD-pNA absorbance 405 nm; D23A/D198A/D206A triple mutant, cannot self-cleave; scale: DMSO 0, 5 µM enzyme 100. activation, % at 8.5 µM. 0.093% of 330,000 active. AID 463210;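 active = percent activation above the screen-wide mean plus 3 SD, cut at about 25% in these data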
Target sequence (P55210 whole entry D23A/D198A/D206A): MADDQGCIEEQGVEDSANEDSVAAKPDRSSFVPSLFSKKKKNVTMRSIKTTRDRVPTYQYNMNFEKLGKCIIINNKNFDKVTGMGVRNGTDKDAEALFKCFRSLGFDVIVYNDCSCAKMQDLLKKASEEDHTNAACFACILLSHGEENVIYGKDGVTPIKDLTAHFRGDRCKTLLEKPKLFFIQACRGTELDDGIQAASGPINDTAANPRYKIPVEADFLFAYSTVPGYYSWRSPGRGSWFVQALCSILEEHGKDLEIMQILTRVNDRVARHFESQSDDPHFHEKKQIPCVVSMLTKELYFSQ
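System: Uncleavable procaspase-7 mutant enzyme; Amount: 2 µM procaspase-7 mutant as dispensed; Schedule: 1 h compound preincubation, 2 h substrate cleavage, 25 °C; Measured by: 405 nm absorbance of p-nitroaniline; Evaluation: percent activation from buffer-corrected 0–120 min absorbance change; Control set: low DMSO alone, high DMSO plus 5 µM PC-7.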
proCasp3 act: activates human procaspase-3; recombinant procaspase-3 D3A, Ac-DEVD-pNA absorbance 405 nm; activation, % at 8.5 µM; 0.11% of 330,000 active;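 active = activation above the mean of all tested compounds plus 3 SD, cut at about 21% in these data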
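material = Procaspase-3 D3A mutant | probe or stimulus = Ac-DEVD-pNA | compound = single dose, 8.5 µM nominal compound, 0.8% DMSO | timing = 1 h preincubation, 2 h reaction | measured by = 405 nm absorbance of p-nitroaniline, reads at 0 and 120 min | benchmarks = DMSO-only low control, 5 µM PC-3 D3A high control | repeats = singlicate, each compound tested once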
CHT allo act: human CHT allosteric activation | Q9GZV3 | CHT-expressing cells, membrane potential dye, choline EC20; active compounds read high; LV-AA mutant CHT in HEK293 cells | B-score at 10 µM | 0.49% of 310,000 active | AID 488977;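 active = initial fluorescence not abnormally high and integrated response B-score, plate-corrected, over 3 SD above library mean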
CHT block: inhibitors of human choline transporter CHT; AID 488975; Q9GZV3; B-score at 10 µM; 0.86% of 310,000 active; CHT-expressing cells, membrane potential dye, choline response; active compounds read low;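 active = B-score over 3 SD under the library average, and starting fluorescence ratio not unusually high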;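 note: choline stimulus applied at its EC90 after an EC20 pre-addition; B-score computed on integrated fluorescence ratio after choline addition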
CHT activ conf: human CHT activation, confirmatory screen. activation, % at 10 µM. AID 504833. CHT-expressing cells, membrane potential dye fluorescence (FDSS); % of choline EC20–EC90 response window; HEK293 expressing CHT LV-AA mutant; choline added at its EC20. 91% of 2,500 active. shares compounds with CHT allo act;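 active = primary screen active, with duplicate mean activation above negative control mean plus 3 SD, cut at about 11% in these data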
HEK293 MP dye: CHT activator counter-screen hit in parental HEK293 cells | shares compounds with CHT allo act | membrane potential dye fluorescence (FDSS); measured after EC20 choline addition | 62% of 2,500 active | ratio readout change at 10 µM, hits read low | AID 623908;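 active = duplicate-averaged ratio beyond 3 SD from buffer wells, up or down, though filed actives are nearly all decreases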
Hits are given with their value; n = inactive; x = no result given.

SMILES | proCasp7 act | proCasp3 act | CHT allo act | CHT block | CHT activ conf | HEK293 MP dye
Cc1ccc2c(CC(=O)NNC(=O)c3ccccc3O)coc2c1 | n | n | n | n | x | x
CC(=O)c1cccc(NC(=O)c2ccc3c(c2)C(=O)N(Cc2cccnc2)C3=O)c1 | n | n | n | n | x | x
CC1(C)CC2CC(C)(CN2/C=N/c2sc3c(c2C#N)CC(C)(C)NC3(C)C)C1 (stereo not given) | n | n | 8 | n | 35 | n
COc1cc(OC)cc(C(=O)N/N=C\c2ccoc2)c1 | n | n | n | n | x | x
COC(=O)[C@]1(C)N[C@H](CN(C)C(=O)Nc2ccc(Cl)cc2)[C@@H]2C(=O)N(C)C(=O)[C@@H]21 | n | n | x | x | x | x
CCCCn1c(=N)n(CC(O)COc2ccccc2)c2ccccc21 (stereo not given) | n | n | n | n | 36 | n
COc1cc(CN(C)c2ncnc3sccc23)ccc1OC(F)F | n | n | n | n | x | x
CCCCNC(=S)N(C)/N=C/c1c(F)c(F)c(F)c(F)c1F | n | n | 6.5 | n | 17 | n
C#CCOCCOCCOCCNc1nc(N2CCN(C(=O)[C@H](CCCCN)n3cc([C@@H](N)CC(C)C)nn3)CC2)nc(N2CCN(C(=O)[C@H](CCCCN)n3cc([C@@H](N)CC(C)C)nn3)CC2)n1 | n | n | n | n | 56 | -39
O=C(c1ccncc1)N1CCN(S(=O)(=O)c2ccc(OC(F)(F)F)cc2)CC1 | n | n | x | x | x | x
CN(C)CC1CCCCC1C1(O)c2ccccc2CSc2sccc21 (stereo not given) | n | n | n | n | 13 | n
COc1ccccc1OC[C@H](O)CO | n | n | n | n | x | x
CCOC(=O)C1(CCOc2ccccc2)CCN(Cc2cc(OC)ccc2OC)CC1 | n | n | n | n | 30 | n
CC(C)(C)OC(=O)NCCCCCc1nnc(SCc2cccc(F)c2)o1 | n | n | 8.31 | n | n | n
O=C(CNC(=O)c1ccncc1)N/N=C/c1ccc(O)cc1O | n | n | n | n | x | x
CC[N+](C)(C)CCN(Cc1ccc(Cl)cc1)c1ccccn1 | n | n | n | n | x | x
COc1cc(OC)c(C(=O)OCC(=O)Nc2ccccc2Cl)cc1OC | n | n | n | n | x | x
O=C(NCc1ccccn1)c1ccc(Cl)c(S(=O)(=O)N2CCOCC2)c1 | n | n | n | n | x | x
Cc1ccc(S(=O)(=O)CCC(=O)OCC(=O)N(Cc2ccccc2)C(C)C)cc1 | n | n | n | n | x | x
O=C(O)CN1C(=O)c2ccc(C(=O)c3ccccc3)cc2C1=O | n | n | n | n | x | x
CN(C)c1ccc(/C=N/NC(=O)C(=O)/C=C2\NC3(CCCC3)Cc3ccccc32)cc1 | n | n | 6.68 | n | n | n
O=C1C=C(c2ccc3c(c2)oc2ccccc23)C[C@@H](c2ccc(Cl)cc2)C1 | n | n | x | x | x | x
COc1ccc(OC)c2c(C)cc(C)nc12 | n | n | 8.8 | n | 57 | -81
COc1ccc2c(c1)c(C(=O)CN1CCC3(CC1)OCCO3)c(C)n2C | n | n | 6.42 | n | 14.6 | -40.6
O=C(NC1CCCCC1)C(c1cccs1)N(Cc1cccs1)C(=O)c1cccs1 (stereo not given) | n | n | 9.2 | n | 30 | n
SMILES | proCasp7 act | proCasp3 act | CHT allo act | CHT block | CHT activ conf | HEK293 MP dye
Cc1[nH]c(C)c(S(=O)(=O)NCCc2ccccc2)c1C(=O)N1CCCCC1 | n | n | n | n | x | x
Cn1c(C(=O)NCCCN2CCc3ccccc3C2)cc2c(=O)n(C)c3ccccc3c21 | n | n | n | n | 25 | -27
Cc1ccccc1OCCC(=O)OCC(=O)Nc1ccc2[nH]c(=O)[nH]c2c1 | n | n | n | n | x | x
CSc1ncccc1C(=O)N1CCN(S(=O)(=O)c2ccc(F)cc2)CC1 | n | n | n | n | x | x
CC(CCc1ccc(O)cc1)NCCC(c1ccccc1)c1ccccc1 (stereo not given) | n | n | n | n | x | x
Cc1cc(NCC2CCCCC2)nc2ccccc12 | n | n | n | n | x | x
CC(NC(=O)Cn1c(NCCO)nc2ccccc21)C1CC2CCC1C2 (stereo not given) | n | n | n | n | 38 | n
Cc1csc2c(C#N)c(=O)c3c(n12)CCC3 | n | n | 6.61 | n | 48.7 | -41.5

High-throughput results as filed in PubChem.
